Assay results taken from ChEMBL document CHEMBL3734708, “Synthesis, cytotoxicity and antiviral evaluation of new series of imidazo[4,5-g]quinoline and pyrido[2,3-g]quinoxalinone derivatives” (Eur J Med Chem, 2015).

How the values were obtained:
Yellow fever virus = test: Antiviral activity against YFV 17-D vaccine (Stamaril Pasteur J07B01) infected in BHK21 cells assessed as protection against virus-induced cytopathic effect after 3 or 4 days by MTT assay; assay type: functional, organism-based; conditions: BHK-21
Procedure, shortened: (§1)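 BHK-21 (YFV, Reo-1) or MDBK (BVDV) cells seeded at 5 × 10^4 or 3 × 10^4 cells/well and grown overnight to confluence. Monolayers infected at m.o.i. 0.01 in maintenance medium (MEM-Earle, 0.5% inactivated FBS). Serial compound dilutions added 2 h after infection; 37 °C for 3-4 days. Viability read by MTT. EC50 by linear regression versus untreated controls; mean of three determinations.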

Coxsackievirus B5 = test: Antiviral activity against CVB-5 virus Faulkner ATCC VR-185 infected in african green monkey Vero-76 cells after 3 days by plaque reduction assay; assay type: functional, organism-based; conditions: Enterovirus B, Faulkner ATCC VR-185, Vero 76, 72 h
[1] = Cytotoxicity against african green monkey Vero 76 cells assessed as reduction in cell viability after 48 to 96 hrs by MTT assay; assay type: cell-based; conditions: chlorocebus sabaeus
Procedure, shortened: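 Vero-76 cells plated at 4 × 10^5 cells/mL in D-MEM with L-glutamine, kanamycin and 10% FBS. Incubated with serial dilutions of test compounds at 37 °C, 5% CO2 for 48-96 h. Viability by MTT. CC50 by linear regression relative to untreated cells. Mean of three independent runs.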

Vaccinia virus = test: Antiviral activity against VV Elstree ATCC VR-1549 infected in african green monkey Vero-76 cells after 3 days by plaque reduction assay; assay type: functional, organism-based; conditions: Orthopoxvirus vaccinia, Elstree ATCC VR-1549, Vero 76, 72 h
[2] = tested on: Human immunodeficiency virus 1; test: Antiviral activity against HIV-1 3B infected in human MT4 cells assessed as protection against virus-induced cytopathic effect after 4 days by MTT assay; assay type: functional, organism-based; conditions: Human immunodeficiency virus 1, 3B, MT4, 96 h
Procedure, shortened: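 MT-4 cells (1 × 10^4/well in RPMI) with or without serial compound dilutions, infected with HIV-1 at 100 CCID50 (m.o.i. 0.01). After 4 days at 37 °C, protection from cytopathogenicity read by MTT. EC50 by linear regression versus untreated controls; mean of three independent determinations.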

[3] = tested on: Respiratory syncytial virus; test: Antiviral activity against RSVA2 ATCC VR-1540 infected in african green monkey Vero-76 cells after 5 days by plaque reduction assay; assay type: functional, organism-based; conditions: human respiratory syncytial virus, A2 ATCC VR-1540, Vero 76, 120 h
[4] = tested on: Human poliovirus 1 strain Sabin; test: Antiviral activity against Human poliovirus 1 strain Sabin 1 virus infected in african green monkey Vero-76 cells after 2 days by plaque reduction assay; assay type: functional, organism-based; conditions: Enterovirus C, 1, Vero 76, 48 h
[5] = Cytotoxicity against human MT4 cells assessed as reduction in cell proliferation after 96 hrs by MTT assay; assay type: cell-based
Procedure, shortened: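 MT-4 cells in exponential growth seeded at 1 × 10^5 cells/mL in RPMI-1640 with 10% FBS and penicillin/streptomycin. Cultured with serial compound dilutions at 37 °C, 5% CO2. MTT viability after 96 h. CC50 by linear regression against untreated controls. Mean of three independent determinations.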

[6] = Cytotoxicity against MDBK cells assessed as reduction in cell viability after 72 hrs by MTT assay; assay type: cell-based, Bos taurus; conditions: cattle
Procedure, shortened: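 MDBK cells seeded at 6 × 10^5 cells/mL in MEM-E with L-glutamine, 1 mM sodium pyruvate, kanamycin and 10% horse serum. Mock-infected cultures held with serial compound dilutions at 37 °C, 5% CO2. MTT viability read after 72 h. 50% cytotoxic concentration from linear regression as % of untreated controls. Three independent determinations.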

[7] = Cytotoxicity against BHK21 cells assessed as reduction in cell viability after 72 hrs by MTT assay; assay type: cell-based, Mesocricetus auratus, BHK-21; conditions: hamster
Procedure, shortened: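 BHK cells seeded at 1 × 10^6 cells/mL in MEM-E with L-glutamine, 1 mM sodium pyruvate, kanamycin and 10% FBS. Mock-infected cells exposed to serial dilutions of compound at 37 °C, 5% CO2, run in parallel with the antiviral assays. Viability by MTT at 72 h. CC50 by linear regression vs untreated controls. Mean of three independent determinations.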

[8] = tested on: Vesicular stomatitis virus; test: Antiviral activity against VSV Indiana ATCC VR-158 infected in african green monkey Vero-76 cells after 2 days by plaque reduction assay; assay type: functional, organism-based; conditions: Indiana ATCC VR-158, Vero 76, 48 h
[9] = tested on: Mammalian orthoreovirus 1; test: Antiviral activity against Reovirus 1 ATCC VR- 214 infected in BHK21 cells assessed as protection against virus-induced cytopathic effect after 3 or 4 days by MTT assay; assay type: functional, cell-based; conditions: Mammalian orthoreovirus 1, ATCC VR- 214, BHK-21; procedure, shortened: as §1
[10] = tested on: Bovine viral diarrhea virus 1; test: Antiviral activity against BVDV NADL ATCC VR-534 infected in MDBK cells assessed as protection against virus-induced cytopathic effect after 3 or 4 days by MTT assay; assay type: functional, organism-based; conditions: Bovine viral diarrhea virus isolates and strains, NADL ATCC VR-534, MDBK; procedure, shortened: as §1
Human alphaherpesvirus 1 = test: Antiviral activity against HSV-1 KOS ATCC VR- 1493 infected in african green monkey Vero-76 cells after 3 days by plaque reduction assay; assay type: functional, organism-based; conditions: Human alphaherpesvirus 1, KOS ATCC VR1493, Vero 76, 72 h

SMILES	EC50 (Yellow fever virus)	EC50 (Coxsackievirus B5)	CC50 [1]	EC50 (Vaccinia virus)	EC50 [2]	EC50 [3]	EC50 [4]	CC50 at 96 h [5]	CC50 at 72 h [6]	CC50 at 72 h [7]	EC50 [8]	EC50 [9]	EC50 [10]	EC50 (Human alphaherpesvirus 1)
CCn1c(=O)c(-c2ccccc2)nc2c(Cl)c3ncccc3cc21	> 100 µM	> 60 µM	60 µM	> 60 µM	> 100 µM	> 60 µM	> 60 µM	> 100 µM	> 100 µM	> 100 µM	> 60 µM	> 100 µM	> 100 µM	> 60 µM
CCCn1c(=O)c(-c2ccccc2)nc2cc3cccnc3c(Cl)c21	> 100 µM	7 µM	50 µM	> 50 µM	> 40 µM	> 50 µM	> 50 µM	40 µM	40 µM	> 100 µM	> 50 µM	> 100 µM	33 µM	> 50 µM
Cn1c(=O)c(-c2ccccc2)nc2c(Cl)c3ncccc3cc21	> 100 µM	17 µM	> 100 µM	> 100 µM	> 100 µM	> 100 µM	38 µM	> 100 µM	> 100 µM	> 100 µM	> 100 µM	> 100 µM	16 µM	> 100 µM
Cn1c(=O)c(-c2cccs2)nc2c(Cl)c3ncccc3cc21	> 100 µM	> 100 µM	> 100 µM	> 100 µM	> 100 µM	> 100 µM	> 100 µM	> 100 µM	> 100 µM	> 100 µM	> 100 µM	> 100 µM	2 µM	> 100 µM
c1ccc(Cc2nc3cc4cccnc4cc3n2CC2CCCCC2)cc1	> 71 µM	> 25 µM	25 µM	> 25 µM	> 10 µM	> 25 µM	> 25 µM	10 µM	> 100 µM	71 µM	> 25 µM	> 71 µM	10 µM	> 25 µM
Cn1c(=O)c(Cc2ccccc2)nc2c(Cl)c3ncccc3cc21	> 100 µM	> 100 µM	> 100 µM	> 100 µM	> 100 µM	> 100 µM	> 100 µM	> 100 µM	> 100 µM	> 100 µM	> 100 µM	> 100 µM	10 µM	> 100 µM
C#C[C@@]1(O)[C@H](O)[C@@H](CO)O[C@H]1n1ccc(N)nc1=O [2'-ETHYNYL-D-CYTIDINE]	–	> 100 µM	–	–	–	23 µM	27 µM	–	–	–	–	–	–	–
O=c1cnn([C@@H]2O[C@H](CO)[C@@H](O)[C@H]2O)c(=O)[nH]1 [6-AZAURIDINE]	–	≥ 12.5 µM	–	–	–	–	–	–	–	–	1.2 µM	–	–	–
O=c1c(-c2ccccc2)nc2cc3cccnc3c(Cl)c2n1C1CCCCC1	> 100 µM	> 70 µM	70 µM	> 70 µM	> 48 µM	> 70 µM	> 70 µM	48 µM	> 100 µM	> 100 µM	> 70 µM	> 100 µM	4 µM	> 70 µM
O=c1c(-c2ccccc2)nc2c(Cl)c3ncccc3cc2n1Cc1ccc([N+](=O)[O-])cc1	> 100 µM	> 100 µM	> 100 µM	> 100 µM	> 100 µM	> 100 µM	> 100 µM	> 100 µM	> 100 µM	> 100 µM	> 100 µM	> 100 µM	> 100 µM	> 100 µM
COc1nc2cc3cccnc3c(Cl)c2nc1-c1ccccc1	> 100 µM	> 100 µM	> 100 µM	> 100 µM	> 100 µM	9 µM	73 µM	> 100 µM	> 100 µM	> 100 µM	> 100 µM	21 µM	4 µM	> 100 µM
C[C@@]1(O)[C@H](O)[C@@H](CO)O[C@H]1n1cnc2c(=O)[nH]c(N)nc21 [2'-B-METHYL-GUANOSINE]	> 100 µM	–	–	–	–	–	–	–	> 100 µM	1.1 µM	–	1.9 µM	–	–
O=c1c(-c2ccccc2)nc2cc3cccnc3c(Cl)c2n1CC1CCCCC1	> 15 µM	> 20 µM	20 µM	> 20 µM	> 23 µM	> 20 µM	> 20 µM	23 µM	50 µM	15 µM	> 20 µM	> 15 µM	4 µM	> 20 µM
O=c1c(-c2cccs2)nc2cc3cccnc3c(Cl)c2n1C1CCCCC1	> 100 µM	> 100 µM	> 100 µM	> 100 µM	> 100 µM	> 100 µM	> 100 µM	> 100 µM	> 100 µM	> 100 µM	> 100 µM	> 100 µM	15 µM	> 100 µM
c1ccc(-c2nc3cc4cccnc4cc3n2C2CCCCC2)cc1	> 100 µM	> 35 µM	35 µM	> 35 µM	> 50 µM	> 35 µM	> 35 µM	50 µM	> 100 µM	> 100 µM	> 35 µM	67 µM	29 µM	> 35 µM
CC(C)c1nc2c(Cl)c3ncccc3cc2[nH]c1=O	> 100 µM	> 100 µM	> 100 µM	> 100 µM	> 100 µM	> 100 µM	> 100 µM	> 100 µM	> 100 µM	> 100 µM	> 100 µM	> 100 µM	> 100 µM	> 100 µM
Nc1ccn(C[C@@H](CO)OCP(=O)(O)O)c(=O)n1 [CIDOFOVIR]	–	> 100 µM	–	19 µM	–	–	–	–	–	–	–	–	–	–
CCOc1nc2cc3cccnc3c(Cl)c2nc1-c1ccccc1	> 100 µM	> 50 µM	50 µM	> 50 µM	> 100 µM	> 50 µM	> 50 µM	> 100 µM	> 100 µM	> 100 µM	> 50 µM	> 100 µM	73 µM	> 50 µM
O=c1c(Cc2ccccc2)nc2cc3cccnc3c(Cl)c2n1C1CCCCC1	> 20 µM	> 20 µM	20 µM	> 20 µM	> 34 µM	> 20 µM	> 20 µM	34 µM	> 100 µM	20 µM	> 20 µM	> 20 µM	5 µM	> 20 µM
Nc1nc2c(ncn2COCCO)c(=O)[nH]1 [ACYCLOVIR]	–	> 100 µM	–	–	–	–	–	–	–	–	–	–	–	–
C[C@@]1(O)[C@H](O)[C@@H](CO)O[C@H]1n1ccc(N)nc1=O	–	–	16 µM	–	–	–	–	–	–	–	–	> 100 µM	–	–
